rCAG binder-1: binds r(CAG) RNA repeats; r(CAG) RNA repeat, TO-PRO-1 dye displacement fluorescence; AID 651821; inhibition, % at 3 µM; 370,000 tested, 1.3% active;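 active means inhibition above the plate cutoff, the mean of all test compounds on that plate plus 3 SD, cut at about 35% in these data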;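 further: 0% = DMSO alone and 100% = 100 µM mitoxantrone as full dye displacement; higher means more dye released from RNA so lower well fluorescence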
DAGLB inhibitor: blocks human DAGLB lipase activity; HEK293T DAGLB membrane lysate, EnzChek fluorogenic substrate; inhibition, % at 5.17 µM; 340,000 tested, 0.059% active; AID 504411; in the data active means inhibition above about 34%;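 further: 0% = enzyme with vehicle and 100% = wells lacking enzyme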
Target sequence (Q8NCG7 whole entry, looked up): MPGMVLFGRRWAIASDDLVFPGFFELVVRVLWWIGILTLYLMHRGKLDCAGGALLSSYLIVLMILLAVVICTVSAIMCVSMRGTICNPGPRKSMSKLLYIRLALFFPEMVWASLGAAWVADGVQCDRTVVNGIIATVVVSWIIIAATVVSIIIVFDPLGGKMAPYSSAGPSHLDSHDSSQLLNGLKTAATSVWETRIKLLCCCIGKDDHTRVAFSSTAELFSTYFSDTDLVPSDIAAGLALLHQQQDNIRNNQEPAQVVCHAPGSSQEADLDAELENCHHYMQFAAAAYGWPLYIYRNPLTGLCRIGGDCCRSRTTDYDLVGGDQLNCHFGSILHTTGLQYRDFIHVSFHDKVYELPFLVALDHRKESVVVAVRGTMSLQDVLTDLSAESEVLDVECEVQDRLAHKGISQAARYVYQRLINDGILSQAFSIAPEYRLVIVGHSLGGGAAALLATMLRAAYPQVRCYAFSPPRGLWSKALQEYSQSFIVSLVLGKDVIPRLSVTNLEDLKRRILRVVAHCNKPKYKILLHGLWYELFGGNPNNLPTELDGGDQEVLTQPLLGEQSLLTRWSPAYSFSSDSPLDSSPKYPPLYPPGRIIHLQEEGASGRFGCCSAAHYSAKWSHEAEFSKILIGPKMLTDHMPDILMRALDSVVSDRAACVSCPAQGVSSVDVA
HTRA1 inh: HTRA1 (human) protease inhibition. 340,000 tested, 0.5% active. inhibition, % at 5.96 µM. recombinant HTRA1, FP-rhodamine activity-based probe, fluorescence polarization; in the data active means inhibition above about 36%;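 further: 0% = enzyme with DMSO and 100% = wells lacking enzyme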
ABHD4 inh: inhibitors of mouse ABHD4; inhibition, % at 8.92 µM; 370,000 tested, 0.54% active; Q8VD66; AID 720543; purified mABHD4, FP-Rh probe fluorescence polarization;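 active means inhibition exceeding the mean over every tested compound plus 3 SD, cut at about 30% in these data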;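 further: 0% = plate median of compound wells and 100% = S159A mutant with DMSO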
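System: mouse ABHD4 enzyme, wild type / Medium: HEPES pH 7.0, NaCl, Pluronic buffer / Reagent: FP-Rh activity-based fluorescent probe / Control set: S159A mutant high control, sample median low control / Detection: fluorescence polarization with parallel and perpendicular emission, 525/598 nm / Schedule: 45 min + 60 min at 25 °C / Compound dosing: 8.92 µM, single dose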
LEDGF integ inh: blocks HIV-1 LEDGF/p75-dependent DNA integration; TR-FRET IN-LEDGF/p75 DNA integration, Eu/Cy5; inhibition, % at 3.7 µM; 370,000 tested, 0.64% active;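 active means inhibition above the screen-wide mean plus 3 SD, cut at about 13% in these data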;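 further: signal is the Cy5 over europium emission ratio at 671 and 618 nm; 0% = plate median of compound wells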
PRMT1 FP inh: blocks human protein arginine methyltransferase 1. Q99873. 370,000 tested, 1.3% active. inhibition, % at 2.79 µM. AID 652257. recombinant PRMT1, activity-based probe fluorescence polarization;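 active means inhibition above about 21% made by adding two undisclosed values, limit read from the data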
rCAG bind conf: r(CAG) RNA repeat binding, confirmation. shares compounds with rCAG binder-1. TO-PRO-1 dye displacement fluorescence. inhibition, % at 3 µM. 4,300 tested, 70% active;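 active means inhibition above a per-plate cutoff, the mean inhibition of sample wells plus 3 SD, cut at about 35% in these data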;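 further: loss of TO-PRO-1 fluorescence as compound displaces dye from 1x1 AA loop RNA; 0% = DMSO only wells and 100% = 100 µM mitoxantrone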
dCAG dye counter: counter-screen for rCAG RNA binders: DNA CAG dye complex inhibitors | shares compounds with rCAG binder-1 | d(CAG) DNA oligo TO-PRO-1 dye displacement, fluorescence | 4,300 tested, 94% active | inhibition, % at 3 µM;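 active means inhibition above its plate's cutoff, the mean test-well inhibition plus 3 SD, cut at about 4.8% in these data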;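 further: 0% = DNA dye mix with DMSO and 100% = 100 µM mitoxantrone; hits displace the dye from DNA and so lower well fluorescence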
dCAG dye DR: disrupts DNA CAG TO-PRO-1 complex in dose response. DNA CAG/GTC duplex TO-PRO-1 dye displacement fluorescence. shares compounds with rCAG binder-1. 250 tested, 20% active. AID 686960. IC50, µM; in the data active means IC50 below about 10 µM
dCAG DNA bind: DNA CAG dye complex inhibition, late stage dose response; shares compounds with rCAG binder-1; d(CAG) DNA duplex TO-PRO-1 dye displacement, fluorescence; IC50, µM; 30 tested, 80% active; AID 720649
rCAG binder-2: r(CAG) repeat RNA binding, TO-PRO-1 displacement; shares compounds with rCAG binder-1; r(CAG) RNA TO-PRO-1 dye displacement, fluorescence; IC50, µM; 30 tested, 100% active; AID 720651
An asterisk follows results filed as active. This is a sample that favours compounds with a hit; in the whole collection about 3.2% have one here. Unless noted, how the calls were made is not given here.

What do the screens show for `O=C1c2cccc(NCCNCCO)c2C(=O)c2cccc(NCCNCCO)c21`?
rCAG binder-1: 17; DAGLB inhibitor: 0; HTRA1 inh: -1; ABHD4 inh: -24; LEDGF integ inh: 6; PRMT1 FP inh: 5

What do the screens show for `Cc1oc2ccc(O)cc2c1C(=O)c1ccc([N+](=O)[O-])cc1`?
rCAG binder-1: 1; DAGLB inhibitor: -3; HTRA1 inh: -2; ABHD4 inh: 8; LEDGF integ inh: 1; PRMT1 FP inh: 2

Results for NC(=O)c1ccc(NC(=S)NCc2ccco2)cc1 ?
rCAG binder-1: 7; DAGLB inhibitor: 2; HTRA1 inh: 4; ABHD4 inh: 4; LEDGF integ inh: -6; PRMT1 FP inh: 3

What do the screens show for `O=S1(=O)CC(N2CCSCC2)CN1Cc1cn(Cc2ccc(F)cc2)nn1` (stereo unspecified)?
rCAG binder-1: 0; ABHD4 inh: 7; LEDGF integ inh: 2; PRMT1 FP inh: 1

How did O=C(O)CCSc1nnc(COc2cccc3ccccc23)n1-c1cccc(Cl)c1 do in these assays?
rCAG binder-1: 44*; DAGLB inhibitor: 0; HTRA1 inh: -12; ABHD4 inh: -16; LEDGF integ inh: 5; PRMT1 FP inh: -1; rCAG bind conf: 45*; dCAG dye counter: 12*

Results for CCCCc1cc(=O)oc2cc(C)cc(OCC(=O)N[C@@H](CSCc3ccccc3)C(=O)O)c12 ?
rCAG binder-1: 39*; DAGLB inhibitor: 3; HTRA1 inh: -8; ABHD4 inh: 2; LEDGF integ inh: 2; PRMT1 FP inh: 8; rCAG bind conf: 47*; dCAG dye counter: 12*

Results for CN(c1ccccc1)S(=O)(=O)c1ccc(NC(=O)c2ccccc2)cc1 ?
rCAG binder-1: 1; DAGLB inhibitor: 1; HTRA1 inh: -46; ABHD4 inh: -18; LEDGF integ inh: 0; PRMT1 FP inh: 0

Results for Cn1cccc1CC(=O)N/N=C/c1ccco1 ?
rCAG binder-1: 5; ABHD4 inh: 0; LEDGF integ inh: 5; PRMT1 FP inh: 2

How did O=S(=O)(/N=C(/Nc1nc2ccccc2s1)c1ccccc1)c1ccc(F)cc1 do in these assays?
rCAG binder-1: 38*; DAGLB inhibitor: 6; HTRA1 inh: -8; ABHD4 inh: -26; LEDGF integ inh: 3; PRMT1 FP inh: 0; rCAG bind conf: 31; dCAG dye counter: 6.6*

Results for O=C(OCc1ccc([N+](=O)[O-])cc1)c1cc(S(=O)(=O)N2CCCCC2)ccc1N1CCOCC1 ?
rCAG binder-1: 1; DAGLB inhibitor: -1; HTRA1 inh: -1; ABHD4 inh: 3; LEDGF integ inh: 1; PRMT1 FP inh: 1

What do the screens show for `O=C(O)C/C(=C\c1ccc2c(c1)OCO2)c1nc2ccccc2s1`?
rCAG binder-1: 16; DAGLB inhibitor: 6; HTRA1 inh: -2; ABHD4 inh: 7; LEDGF integ inh: -2; PRMT1 FP inh: 5

Results for O=C(NN1C(=O)c2cc(Br)ccc2NC1c1cc(Br)cc(Br)c1O)c1ccncc1 (stereo unspecified) ?
rCAG binder-1: 51*; DAGLB inhibitor: 13; HTRA1 inh: 6; ABHD4 inh: 7; LEDGF integ inh: 2; PRMT1 FP inh: -1; rCAG bind conf: 42*; dCAG dye counter: 14*

What do the screens show for `CCOC(=O)c1sc2cc([N+](=O)[O-])cc(SCCO)c2c1N`?
rCAG binder-1: 5; DAGLB inhibitor: 28; HTRA1 inh: 6; ABHD4 inh: 6; LEDGF integ inh: 0; PRMT1 FP inh: 0

Results for COc1ccccc1NC(=O)CCc1nc2ccccc2s1 ?
rCAG binder-1: -6; DAGLB inhibitor: -1; HTRA1 inh: 5; ABHD4 inh: 2; LEDGF integ inh: -1; PRMT1 FP inh: -1

What do the screens show for `CCn1c(COc2ccc3ccccc3c2C)nnc1SCC(=O)Nc1cccc(C(=O)O)c1`?
rCAG binder-1: 68*; DAGLB inhibitor: 5; HTRA1 inh: -7; ABHD4 inh: -20; LEDGF integ inh: 2; PRMT1 FP inh: 7; rCAG bind conf: 60*; dCAG dye counter: 27*

How did Cc1ccc(S(=O)(=O)N2[C@@H](c3ccc(F)cc3)C(C(=O)O)=C[C@H]2CC2CCCC2)cc1 do in these assays?
rCAG binder-1: 51*; DAGLB inhibitor: 1; HTRA1 inh: -28; ABHD4 inh: -12; LEDGF integ inh: 0; PRMT1 FP inh: 1; rCAG bind conf: 57*; dCAG dye counter: 17*

What do the screens show for `COc1ccccc1C(=O)COC(=O)C1CCN(S(=O)(=O)c2ccc(C)c(C)c2)CC1`?
rCAG binder-1: 2; DAGLB inhibitor: -6; HTRA1 inh: -17; ABHD4 inh: -10; LEDGF integ inh: -7; PRMT1 FP inh: 4

How did CC(C)C(N)c1csc(Nc2ccc(C(=O)N(C)Cc3ccccc3)cn2)n1 (stereo unspecified) do in these assays?
rCAG binder-1: 15; ABHD4 inh: -1; LEDGF integ inh: -2; PRMT1 FP inh: -1

What do the screens show for `CCCn1c(CCC(=O)O)ccc1-c1cccs1`?
rCAG binder-1: 7; DAGLB inhibitor: -1; HTRA1 inh: -4; ABHD4 inh: 19; LEDGF integ inh: 2; PRMT1 FP inh: 5

Results for CCCCSc1nc(C)cc(NC(=S)Nc2ccc(OC)cc2)n1 ?
rCAG binder-1: 1; DAGLB inhibitor: -12; HTRA1 inh: -9; ABHD4 inh: 0; LEDGF integ inh: 2; PRMT1 FP inh: -3

How did COc1ccc(C2CC(c3ccccc3)=NN2c2ccc(Cl)c(C(=O)O)c2)cc1 (stereo unspecified) do in these assays?
rCAG binder-1: 61*; DAGLB inhibitor: 10; HTRA1 inh: -16; ABHD4 inh: 14; LEDGF integ inh: -2; PRMT1 FP inh: 7; rCAG bind conf: 55*; dCAG dye counter: 17*
